PubChem BioAssay AID602285 (Broad Institute, 2012)
Active and inactive are the calls of the source.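 How the source made its calls: active means AC50 at or below twice the top valid dose for that sample, with falling signal; inconclusive means flat curve with inhibition of 30 to 70%, or poor fit; inactive means activity in the wrong direction, plus the rest.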

Biological target: Scavenger receptor class B member 1 (Mus musculus) (UniProt Q61009)
Assay: SR-BI mediated DiI-HDL lipid uptake blockers – ldlA[mSR-BI] CHO cells, fluorescence plate reader, dry powder, set 8, dose response (AID 602285)
Conditions: 3 h
In short: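 Assay system: ldlA[mSR-BI] cells, LDL receptor-deficient CHO line overexpressing murine SR-BI; Buffer or medium: Ham's F12, fatty acid-free BSA, HEPES pH 7.4; Dosing: pin-transferred compound series; Times: 3 h uptake at 37 °C; Measured by: bottom-read DiI fluorescence after PBS washes, excitation 550 nm, emission 595 nm; Controls: DMSO as neutral control, BLT-1 as inhibitor control.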

Sequence of Scavenger receptor class B member 1 (Mus musculus) (Q61009 whole entry, looked up): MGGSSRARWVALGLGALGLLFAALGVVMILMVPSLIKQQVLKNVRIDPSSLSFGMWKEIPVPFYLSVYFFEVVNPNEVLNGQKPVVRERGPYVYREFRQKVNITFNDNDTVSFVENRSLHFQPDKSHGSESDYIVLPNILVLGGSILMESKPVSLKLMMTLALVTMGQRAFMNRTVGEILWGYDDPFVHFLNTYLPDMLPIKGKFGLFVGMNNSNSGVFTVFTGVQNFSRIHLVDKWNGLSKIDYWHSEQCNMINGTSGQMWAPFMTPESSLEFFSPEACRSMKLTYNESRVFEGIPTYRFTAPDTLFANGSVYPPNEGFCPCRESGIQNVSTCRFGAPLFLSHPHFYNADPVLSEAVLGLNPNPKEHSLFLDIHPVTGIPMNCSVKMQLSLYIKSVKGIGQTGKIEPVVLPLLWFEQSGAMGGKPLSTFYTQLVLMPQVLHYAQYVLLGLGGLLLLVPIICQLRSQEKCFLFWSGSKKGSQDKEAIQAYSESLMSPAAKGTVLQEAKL

Q: How did the AC50 turn out when C[C@@H]1CN([C@H](C)CO)C(=O)c2cc(NC(=O)Cc3cn(C)c4ccccc34)ccc2O[C@H]1CN(C)C(=O)Nc1ccc2c(c1)OCO2 was run?
A: Its AC50 is 4.6 µM.

Q: Which AC50 does the source give for C[C@@H]1CN([C@H](C)CO)C(=O)c2cc(NS(=O)(=O)c3ccc(F)cc3)ccc2O[C@H]1CN(C)S(=O)(=O)c1ccc(Cl)cc1 here?
A: Its AC50 is 13.7 µM.

Q: C[C@@H]1CN([C@H](C)CO)C(=O)c2cc(NC(=O)Cc3cn(C)c4ccccc34)ccc2O[C@H]1CN(C)S(=O)(=O)c1cn(C)cn1 was tested. Which AC50 did it give?
A: The AC50 was 6.39 µM.

Q: Which AC50 does the source give for C[C@@H]1CN([C@H](C)CO)C(=O)c2cc(NC(=O)Cc3cn(C)c4ccccc34)ccc2O[C@H]1CN(C)C(=O)Nc1ccc(F)cc1 here?
A: The AC50 was 1.56 µM.

Q: How did the AC50 turn out when C[C@@H]1CN([C@H](C)CO)C(=O)c2cc(NC(=O)Nc3ccc4c(c3)OCO4)ccc2O[C@H]1CN(C)S(=O)(=O)c1ccc(Cl)cc1 was run?
A: Its AC50 is 0.856 µM.

Q: With C[C@@H]1CN([C@H](C)CO)C(=O)c2cc(NC(=O)Cc3cn(C)c4ccccc34)ccc2O[C@H]1CN(C)C(=O)Nc1cccc2ccccc12 as the molecule, how does the AC50 read?
A: The AC50 was 8.3 µM.

Q: C[C@H](CO)N1C[C@H](C)[C@H](CN(C)CC2CCCCC2)Oc2c(NS(=O)(=O)c3cn(C)cn3)cccc2C1=O was tested. Which AC50 did it give?
A: Its AC50 is > 70 µM (inactive).

Q: With C[C@@H]1CN([C@H](C)CO)C(=O)c2cc(NC(=O)Cc3cn(C)c4ccccc34)ccc2O[C@H]1CN(C)Cc1ccc(C(=O)O)cc1 as the molecule, how does the AC50 read?
A: Its AC50 is 11.8 µM.

Q: Which AC50 does the source give for C[C@@H]1CN([C@@H](C)CO)C(=O)Cc2cc(N(C)C)ccc2O[C@@H]1CN(C)Cc1ccc(C(=O)O)cc1 here?
A: The AC50 was 34.4 µM.

Q: How did the AC50 turn out when Cc1ccc(S(=O)(=O)N(C)C[C@@H]2Oc3ccc(NC(=O)Cc4cn(C)c5ccccc45)cc3C(=O)N([C@H](C)CO)C[C@H]2C)cc1 was run?
A: Its AC50 is 0.21 µM.

Q: For C[C@H](C(=O)NC1CCCC1)N(C(=O)Cn1nnc(-c2ccc3c(c2)OCO3)n1)C1CCCCC1, which AC50 is on record?
A: The AC50 was 0.0374 µM.

Q: With C[C@@H]1CN([C@@H](C)CO)C(=O)c2cc(NC(=O)Cc3cn(C)c4ccccc34)ccc2O[C@@H]1CN(C)S(=O)(=O)c1ccc(Cl)cc1 as the molecule, how does the AC50 read?
A: The AC50 was 10 µM.

Q: Cc1noc(C)c1NC(=O)N(C)C[C@@H]1Oc2ccc(NC(=O)Cc3cn(C)c4ccccc34)cc2C(=O)N([C@H](C)CO)C[C@H]1C was tested. Which AC50 did it give?
A: Its AC50 is 6.97 µM.

Q: Which AC50 does the source give for C[C@@H]1CN([C@H](C)CO)C(=O)c2cc(NC(=O)NC3CCCCC3)ccc2O[C@H]1CN(C)S(=O)(=O)c1ccc(Cl)cc1 here?
A: Its AC50 is 0.354 µM.

Q: How did the AC50 turn out when COc1cc(OC)cc(C(=O)Nc2nc(-c3ccc4c(c3)CCN4C(=O)CN3CCOCC3)cs2)c1 was run?
A: Its AC50 is under 0.015 µM.

Q: Which AC50 does the source give for C[C@@H]1CN([C@H](C)CO)C(=O)c2cc(NS(=O)(=O)c3cccs3)ccc2O[C@H]1CN(C)S(=O)(=O)c1ccc(Cl)cc1 here?
A: The AC50 was 3.77 µM.

Q: Which AC50 does the source give for C[C@@H]1CN([C@H](C)CO)C(=O)c2cc(NC(=O)Cc3cn(C)c4ccccc34)ccc2O[C@H]1CN(C)S(C)(=O)=O here?
A: The AC50 was 9.87 µM.

Q: How did the AC50 turn out when Cc1noc(C)c1NC(=O)Nc1ccc2c(c1)C(=O)N([C@H](C)CO)C[C@@H](C)[C@H](CN(C)S(=O)(=O)c1ccc(Cl)cc1)O2 was run?
A: Its AC50 is 7.1 µM.

Q: With CO[C@H]1CN(C)C(=O)c2cc(NC(=O)c3ccccc3F)ccc2OC[C@@H](C)N(C(C)=O)C[C@@H]1C as the molecule, how does the AC50 read?
A: The AC50 was > 70 µM (inactive).

Q: For C[C@@H]1CN([C@H](C)CO)C(=O)c2cc(NC(=O)Cc3cn(C)c4ccccc34)ccc2O[C@H]1CN(C)S(=O)(=O)c1ccc(Cl)cc1, which AC50 is on record?
A: Its AC50 is 0.174 µM.

Q: How did the AC50 turn out when C[C@@H]1CN([C@H](C)CO)C(=O)c2cc(NC(=O)C3CC3)ccc2O[C@H]1CN(C)S(=O)(=O)c1ccc(Cl)cc1 was run?
A: Its AC50 is 2.06 µM.

Q: C[C@@H]1CN([C@H](C)CO)C(=O)c2cc(NC(=O)Nc3cccc4ccccc34)ccc2O[C@H]1CN(C)S(=O)(=O)c1ccc(Cl)cc1 was tested. Which AC50 did it give?
A: The AC50 was 0.165 µM.

Q: With C[C@@H]1CN([C@H](C)CO)C(=O)c2cc(NC(=O)CCC(F)(F)F)ccc2O[C@H]1CN(C)S(=O)(=O)c1ccc(Cl)cc1 as the molecule, how does the AC50 read?
A: The AC50 was 0.258 µM.

Q: For C[C@@H]1CN([C@H](C)CO)C(=O)c2cc(NC(=O)Cc3cn(C)c4ccccc34)ccc2O[C@H]1CN(C)Cc1ccncc1, which AC50 is on record?
A: Its AC50 is 1.3 µM.

Q: Which AC50 does the source give for C[C@@H]1CN([C@H](C)CO)C(=O)c2cc(NC(=O)C3CCCCC3)ccc2O[C@H]1CN(C)S(=O)(=O)c1ccc(Cl)cc1 here?
A: The AC50 was 0.0304 µM.

Q: With CC(C)NC(=O)Nc1ccc2c(c1)C(=O)N([C@H](C)CO)C[C@@H](C)[C@H](CN(C)S(=O)(=O)c1ccc(Cl)cc1)O2 as the molecule, how does the AC50 read?
A: The AC50 was 0.123 µM.

Q: Which AC50 does the source give for C[C@@H]1CN([C@@H](C)CO)C(=O)Cc2cc(NS(C)(=O)=O)ccc2O[C@@H]1CN(C)Cc1ccc(C(F)(F)F)cc1 here?
A: The AC50 was 22.3 µM.

Q: COc1ccc(-c2nnn(CC(=O)N(C3CCCCC3)C(C)C(=O)NC3CCCCC3)n2)cc1OC (stereo unspecified) was tested. Which AC50 did it give?
A: Its AC50 is 0.2 µM.

Q: With C[C@H]1CN([C@@H](C)CO)C(=O)c2cc(NC(=O)Cc3cn(C)c4ccccc34)ccc2O[C@H]1CN(C)S(=O)(=O)c1ccc(Cl)cc1 as the molecule, how does the AC50 read?
A: Its AC50 is 12.3 µM.

Q: With C[C@@H]1CN([C@H](C)CO)C(=O)c2cc(NC(=O)Cc3cn(C)c4ccccc34)ccc2O[C@H]1CN(C)Cc1ccccc1 as the molecule, how does the AC50 read?
A: Its AC50 is 1.55 µM.

Q: For C[C@@H]1CN([C@H](C)CO)C(=O)c2cc(NC(=O)Cc3cn(C)c4ccccc34)ccc2O[C@H]1CN(C)CC1CCCCC1, which AC50 is on record?
A: The AC50 was 9.24 µM.
